Source: PMC3064798 (Nucleic Acids Research, 2011)
Entries after “also recorded” stand apart in the source; their conditions may differ.

Legend:
Assay in all cases: PEP
Format in all cases: biochemical
Therminator polymerase = biological target: T1, Therminator polymerase (Thermococcus sp., UniProt Q56366, A485L/D141A/E143A); conditions: for Incorporation bias (analog IC50/HOMedUTP IC50): Therminator
T1 sequence (Q56366 1-775 D141A/E143A/A485L): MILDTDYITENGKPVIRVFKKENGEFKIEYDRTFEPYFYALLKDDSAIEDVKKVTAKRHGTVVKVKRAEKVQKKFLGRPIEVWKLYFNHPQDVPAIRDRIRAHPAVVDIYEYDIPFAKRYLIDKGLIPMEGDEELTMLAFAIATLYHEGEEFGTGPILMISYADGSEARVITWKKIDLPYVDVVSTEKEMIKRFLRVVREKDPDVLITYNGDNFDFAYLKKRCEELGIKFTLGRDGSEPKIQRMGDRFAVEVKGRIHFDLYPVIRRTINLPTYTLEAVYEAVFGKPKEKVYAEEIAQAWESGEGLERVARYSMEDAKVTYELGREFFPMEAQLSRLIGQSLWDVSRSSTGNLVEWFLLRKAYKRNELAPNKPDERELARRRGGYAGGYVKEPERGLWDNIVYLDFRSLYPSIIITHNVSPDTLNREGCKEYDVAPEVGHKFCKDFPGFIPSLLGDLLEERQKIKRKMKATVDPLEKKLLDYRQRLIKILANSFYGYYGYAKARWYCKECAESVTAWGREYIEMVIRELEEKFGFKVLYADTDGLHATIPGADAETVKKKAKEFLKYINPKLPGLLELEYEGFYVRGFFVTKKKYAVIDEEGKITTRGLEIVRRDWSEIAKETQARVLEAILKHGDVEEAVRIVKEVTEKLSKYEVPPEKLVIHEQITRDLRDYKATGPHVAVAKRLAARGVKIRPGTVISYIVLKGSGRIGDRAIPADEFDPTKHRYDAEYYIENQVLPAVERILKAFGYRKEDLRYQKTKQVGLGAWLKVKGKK
Outline: (§1)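 Polymerase end-point assay for single-base incorporation. 5 nM BODIPY-FL-labelled primer-1 was hybridised to 40 nM oligoTemplate-4, with the interrogation base complementary to dU. Absence of a +1 band on the 377 gel image at 100 μM counts as not active. IC50 was averaged from triplicates ± 1 SD. Incorporation bias is the analog IC50 divided by the natural-nucleotide (HOMedUTP) IC50.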

Vent(exo^−) polymerase = biological target: T2, Vent(exo^−) polymerase (Thermococcus litoralis, UniProt P30317, D141A/DEL1082-1471/DEL495-1032/E143A); conditions: for Incorporation bias (analog IC50/HOMedUTP IC50): Vent(exo^−)
T2 sequence (P30317 with tags, fused parts or gaps D141A/E143A/DEL495-1032/DEL1082-1471): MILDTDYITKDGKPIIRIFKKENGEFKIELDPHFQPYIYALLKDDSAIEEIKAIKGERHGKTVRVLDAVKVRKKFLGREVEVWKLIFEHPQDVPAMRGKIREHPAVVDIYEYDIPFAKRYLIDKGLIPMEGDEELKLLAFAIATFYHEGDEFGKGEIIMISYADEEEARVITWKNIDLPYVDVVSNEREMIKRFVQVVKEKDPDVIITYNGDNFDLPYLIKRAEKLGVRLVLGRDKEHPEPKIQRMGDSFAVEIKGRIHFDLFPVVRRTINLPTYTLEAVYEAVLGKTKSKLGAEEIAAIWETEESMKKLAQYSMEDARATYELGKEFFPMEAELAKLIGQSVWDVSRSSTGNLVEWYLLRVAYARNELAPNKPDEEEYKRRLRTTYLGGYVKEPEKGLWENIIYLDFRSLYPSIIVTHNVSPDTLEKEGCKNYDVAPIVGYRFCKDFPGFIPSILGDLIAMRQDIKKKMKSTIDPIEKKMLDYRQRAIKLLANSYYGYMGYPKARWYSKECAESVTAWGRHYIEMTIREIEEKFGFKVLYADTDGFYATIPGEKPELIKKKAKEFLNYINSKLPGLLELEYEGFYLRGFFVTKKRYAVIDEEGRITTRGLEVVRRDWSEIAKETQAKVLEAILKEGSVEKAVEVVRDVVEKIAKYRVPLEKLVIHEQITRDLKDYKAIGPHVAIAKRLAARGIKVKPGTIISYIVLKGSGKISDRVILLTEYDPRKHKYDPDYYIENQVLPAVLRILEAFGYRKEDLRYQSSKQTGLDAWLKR
Outline: as §1

Bst polymerase = biological target: T3, Bst polymerase (Geobacillus stearothermophilus, UniProt P52026)
T3 sequence (P52026 1-876): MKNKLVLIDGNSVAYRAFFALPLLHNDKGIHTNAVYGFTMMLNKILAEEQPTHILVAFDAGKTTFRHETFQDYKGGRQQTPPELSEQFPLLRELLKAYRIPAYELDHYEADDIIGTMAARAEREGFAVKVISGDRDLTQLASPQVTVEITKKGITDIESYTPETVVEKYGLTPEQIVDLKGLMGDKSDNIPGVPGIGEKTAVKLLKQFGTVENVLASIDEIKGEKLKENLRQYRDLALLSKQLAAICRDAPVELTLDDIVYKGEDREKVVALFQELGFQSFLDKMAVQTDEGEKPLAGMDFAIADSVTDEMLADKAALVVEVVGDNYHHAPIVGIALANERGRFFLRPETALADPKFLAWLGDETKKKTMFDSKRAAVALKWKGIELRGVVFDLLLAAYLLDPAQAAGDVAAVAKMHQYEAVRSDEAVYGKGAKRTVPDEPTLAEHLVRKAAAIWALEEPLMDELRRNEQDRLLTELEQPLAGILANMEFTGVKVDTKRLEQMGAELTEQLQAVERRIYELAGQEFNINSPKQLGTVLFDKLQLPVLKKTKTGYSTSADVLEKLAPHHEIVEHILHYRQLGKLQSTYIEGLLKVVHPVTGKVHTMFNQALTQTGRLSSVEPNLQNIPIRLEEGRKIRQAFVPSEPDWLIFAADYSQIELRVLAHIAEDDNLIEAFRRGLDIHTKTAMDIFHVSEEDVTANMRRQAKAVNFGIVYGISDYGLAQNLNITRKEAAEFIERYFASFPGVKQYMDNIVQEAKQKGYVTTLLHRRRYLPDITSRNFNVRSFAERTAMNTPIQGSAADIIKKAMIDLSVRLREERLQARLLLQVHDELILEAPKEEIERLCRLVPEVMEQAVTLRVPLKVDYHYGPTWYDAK
Outline: as §1

Klenow(exo^−) polymerase = Klenow(exo^−) polymerase (Escherichia coli, UniProt P00582, D355A/E357A)
Outline: as §1

Taq polymerase = Taq polymerase (Thermus aquaticus, UniProt P19821); conditions: for IC50 values (activity in words): Taq, Not Active = no visible +1 band in 377 gel image at 100 μM
Outline: as §1

TaqFS polymerase = TaqFS polymerase (Thermus aquaticus, UniProt P19821, F667Y/G46D); conditions: for IC50 values (activity in words): TaqFS, Not Active = no visible +1 band in 377 gel image at 100 μM
Outline: as §1

TaqFS polymerase, sequence (P19821 whole entry G46D/F667Y): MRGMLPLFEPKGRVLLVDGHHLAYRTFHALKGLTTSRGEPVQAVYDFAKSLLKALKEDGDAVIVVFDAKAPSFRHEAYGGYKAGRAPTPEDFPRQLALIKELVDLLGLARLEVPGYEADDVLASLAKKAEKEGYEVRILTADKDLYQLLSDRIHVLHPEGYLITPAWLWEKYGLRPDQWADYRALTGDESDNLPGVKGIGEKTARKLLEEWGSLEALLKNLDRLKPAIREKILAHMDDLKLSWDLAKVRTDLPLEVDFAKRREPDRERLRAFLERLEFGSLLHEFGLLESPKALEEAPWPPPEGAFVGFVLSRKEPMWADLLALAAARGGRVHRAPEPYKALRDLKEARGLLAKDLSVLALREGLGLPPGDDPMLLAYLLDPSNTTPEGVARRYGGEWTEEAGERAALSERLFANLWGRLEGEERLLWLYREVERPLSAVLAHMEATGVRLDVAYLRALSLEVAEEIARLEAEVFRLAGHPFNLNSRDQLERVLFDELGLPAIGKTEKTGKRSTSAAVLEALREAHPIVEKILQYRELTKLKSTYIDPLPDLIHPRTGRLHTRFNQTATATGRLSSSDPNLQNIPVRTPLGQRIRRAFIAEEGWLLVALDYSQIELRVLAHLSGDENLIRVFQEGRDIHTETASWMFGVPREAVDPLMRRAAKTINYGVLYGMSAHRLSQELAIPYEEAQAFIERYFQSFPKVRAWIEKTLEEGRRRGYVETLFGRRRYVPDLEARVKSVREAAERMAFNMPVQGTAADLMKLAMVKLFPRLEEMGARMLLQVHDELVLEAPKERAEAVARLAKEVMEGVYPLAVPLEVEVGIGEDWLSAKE
Taq polymerase, sequence (P19821 whole entry): as the sequence (P19821 whole entry G46D/F667Y) above, with D46G, Y667F counted along it

Structure (SMILES)	Incorporation bias (analog IC50/HOMedUTP IC50) (Therminator polymerase)	IC50 (Vent(exo^−) polymerase)	Incorporation bias (analog IC50/HOMedUTP IC50) (Vent(exo^−) polymerase)	IC50 (Bst polymerase)	Incorporation bias (analog IC50/HOMedUTP IC50) (Bst polymerase; Bst)	IC50 (Klenow(exo^−) polymerase)	Incorporation bias (analog IC50/HOMedUTP IC50) (Klenow(exo^−) polymerase; Klenow(exo^−))	IC50 values (activity in words) (Taq polymerase)	IC50 values (activity in words) (TaqFS polymerase)	IC50 values (activity in words) (Bst polymerase; Bst, Not Active = no visible +1 band in 377 gel image at 100 μM)	IC50 values (activity in words) (Klenow(exo^−) polymerase; Klenow(exo^−), Not Active = no visible +1 band in 377 gel image at 100 μM)	IC50 (Therminator polymerase)	IC50 (Taq polymerase)	IC50 (TaqFS polymerase)
CC(OCc1cn([C@H]2C[C@H](O)[C@@H](COP(=O)(O)OP(=O)(O)OP(=O)(O)O)O2)c(=O)[nH]c1=O)c1ccccc1[N+](=O)[O-] (mixture of isomers) [dU.II, 5-[1-(2-Nitrophenyl)ethyloxy]methyl-2'-deoxyuridine-5’-triphosphate]	1.0	2.2 ± 0.2 nM	1.6	3500 ± 200 nM	1600	2400 ± 100 nM	1500	no activity at all; also recorded: Not Active^a	no activity at all					
CC(C)C(OCc1cn([C@H]2C[C@H](O)[C@@H](COP(=O)(O)OP(=O)(O)OP(=O)(O)O)O2)c(=O)[nH]c1=O)c1ccccc1[N+](=O)[O-] (mixture of isomers) [dU.III, 5-[1-(2-Nitrophenyl)-2-methyl-propyloxy]methyl-2'-deoxyuridine-5’-triphosphate]	1.4	5.9 ± 0.7 nM	4.2					none of the Family A polymerases showed any activity; also recorded: Not Active^a	none of the Family A polymerases showed any activity	none of the Family A polymerases showed any activity; also recorded: Not Active^a	Not Active^a			
O=c1[nH]c(=O)n([C@H]2C[C@H](O)[C@@H](COP(=O)(O)OP(=O)(O)OP(=O)(O)O)O2)cc1COCc1ccccc1[N+](=O)[O-] [dU.I, 5-(2-Nitrobenzyloxy)methyl-2'-deoxyuridine-5’-triphosphate]	1.1	2 ± 0.1 nM	1.4	98 ± 13 nM	45	48 ± 4 nM	30					1.8 ± 0.1 nM	50000 nM	25000 nM
